Assay results as given in ChEMBL document CHEMBL1125653, “Synthesis and pharmacological evaluation of a major metabolite of ameltolide, a potent anticonvulsant” (1991).

Tests used:
Format in all cases: functional
Mus musculus [1] = test: Anticonvulsant effect by maximal electroshock assay in mice after intravenous administration.
In short: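 Male CF-1 mice, 18–26 g. Compounds dissolved in 2.5% ethanol–2.5% emulphor/water and injected into the tail vein 5 min before MES: 50 mA ac, 0.1 s, corneal electrodes. Absence of tonic hindlimb extension scored as protection. Groups of 12 mice per dose; ED50 with 95% confidence limits calculated from dose–effect data.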

Mus musculus [2] = test: Anticonvulsant effect by maximal electroshock assay in mice after peroral administration.; details: po
In short: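 Male CF-1 mice, 18–26 g, fasted from food and water 1.5 h; compounds suspended in 5% acacia/water, given orally at 0.01 mL/g. Tested at each compound's time of peak effect. MES: 50 mA ac for 0.1 s via corneal electrodes; protection = no hindlimb tonic extension. Groups of 12 mice at several doses; ED50 and 95% confidence limits computed from dose–effect data.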

Mus musculus [3] = test: Time to peak anticonvulsant effect was measured after oral dosing in mice.
In short: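 Time to peak anticonvulsant effect in MES-tested male CF-1 mice after oral dosing (5% acacia/water suspension, 0.01 mL/g, 1.5 h fasted). Used to set the test time for the oral ED50 determinations.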

Mus musculus [4] = test: Anticonvulsant effect by horizontal screen assay in mice after peroral administration.; details: po, in the assay text read “Neurological impairment” for “Anticonvulsant effect”
In short: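 Neurological impairment in previously trained male CF-1 mice (18–26 g) after oral dosing in 5% acacia/water (0.01 mL/g; 1.5 h food and water deprivation). Each mouse placed on a 13 × 13 cm no. 4 mesh wire screen, which was rotated 180°. Scored on whether it climbed back to the top within 1 min. Groups of 12 per dose; ED50 with 95% confidence limits.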

[5] = Protective index measured as the ratio of HS ED50/MES ED50 values.
In short: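 Ratio of oral horizontal-screen ED50 to oral MES ED50 in male CF-1 mice. Both ED50s were derived from groups of 12 mice given compound suspended in 5% acacia/water.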

| SMILES | ED50 (Mus musculus [1]) | ED50 (Mus musculus [2]) | TPE (Mus musculus [3]) | ED50 (Mus musculus [4]) | Protective index [5] |
| --- | --- | --- | --- | --- | --- |
| CC(=O)Nc1ccc(C(=O)Nc2c(C)cccc2CO)cc1 | > 80 mg/kg | > 100 mg/kg | 1 h | – | – |
| Cc1cccc(C)c1NC(=O)c1ccc(N)cc1 [AMELTOLIDE] | 19.9 mg/kg | 1.4 mg/kg | 0.5 h | 23 mg/kg | 13 |
| Cc1cccc(CO)c1NC(=O)c1ccc(N)cc1 | 3.9 mg/kg | 10.9 mg/kg | 1 h | 66 mg/kg | 6 |
| CC(=O)Nc1ccc(C(=O)Nc2c(C)cccc2C)cc1 | 19.9 mg/kg | 4.7 mg/kg | 2 h | 96.4 mg/kg | 21 |
| O=C1NC(=O)C(c2ccccc2)(c2ccccc2)N1 [PHENYTOIN] | – | 8.1 mg/kg | 2 h | 83.7 mg/kg | – |
